Screening data (PubChem BioAssay)
Sampled rows, rich in hits. Any-hit rate of the full collection: about 1.9%.
VIM-2 inh: VIM-2 metallo-beta-lactamase inhibitors, primary screen, biochemical, epi-absorbance readout, Pseudomonas aeruginosa enzyme. inhibition, % at 5.6 µM. actives 0.89% (n = 290,000). purified VIM-2, nitrocefin hydrolysis, epi-absorbance fluorescence;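 active means inhibition above the mean of all tested compounds plus 3 SD, cutoff set per screening run, cut at about 7.5% in these data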;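 further: red hydrolysis product quenches plate fluorescence so inhibitors raise well fluorescence; 0% = enzyme with DMSO and 100% = DMSO without enzyme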
T cell modulator: modulators of CD8 T cell-vesicle binding, primary screen, mouse 2C CD8+ T cells, flow cytometry; AID 2052, 2009; actives 0.068% (n = 330,000); response (vesicle binding), % at 7 µM; 2C CD8+ T cell-vesicle binding; active compounds read low;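 active means response, share of CD8 T cells binding vesicles, and their 90th percentile fluorescence all below set limits, cut at about 80% in these data, passing the limit was not always enough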;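 further: values below 100% mean blocked vesicle binding to the CD8+ T cells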
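Assay system – 2C mouse CD8+ T cells · Also added – QL9-loaded Drosophila micro-vesicles · Timing – Cell–vesicle co-incubation 1.5 h at 37 °C, staining 20 min on ice · Signal – flow cytometry of vesicle-bound cells · Measure – percent CD8+ FL2 mean versus row control · Controls – Peptide-free naked vesicles (low) and QL9 vesicles with 0.7% DMSO vehicle (high)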
p-CIP stab down: p/CIP-EGFP fusion destabilizers, primary screen, fluorescence, F442A cells; 16 h; AID 1984, 2009; Q05BA5; actives 0.01% (n = 290,000); decrease of EGFP signal, % at 10 µM;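 active means EGFP signal decrease of at least 30% at 10 µM or well 3 SD below plate mean, unless failing retest; inactive means the rest, including hits failing retest or dose response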
IMP-1 inhibitor: IMP-1 metallo-beta-lactamase inhibitors, primary screen, biochemical, epi-absorbance readout, Pseudomonas aeruginosa enzyme | AID 1556, 2009 | actives 0.45% (n = 290,000) | metallo-beta-lactamase IMP-1 (Pseudomonas aeruginosa) | inhibition, % at 5.6 µM | purified IMP-1, nitrocefin hydrolysis, epi-absorbance fluorescence;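 active means inhibition above the mean plus 3 SD of all compounds in the same screening run, cut at about 4.5% in these data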;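 further: 0% = IMP-1 with DMSO and 100% = DMSO wells lacking enzyme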
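System: purified IMP-1 / Input: IMP-1 dispensed at 0.2 nM / Medium: 50 mM HEPES pH 7.1, 50 µM ZnSO4, 0.05% Brij 35 / Timing: 15 min enzyme–compound preincubation, then 25 min nitrocefin reaction, 25 °C / Technique: plate fluorescence quenching by hydrolysis product, ex 480/em 530 nm / Repeats: singlicate testing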
CTSL1 counter: Fasciola hepatica cathepsin L1 inhibitors, primary screen, counter-screen for PFM18AAP inhibitor project, biochemical, QFRET, fluorogenic peptide substrate | AID 1906, 2009 | recombinant F. hepatica cathepsin L1, Z-Leu-Arg-MCA fluorescence | inhibition, % at 5.96 µM | actives 0.49% (n = 300,000);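 active means inhibition above the mean of all tested compounds plus 3 SD, set per screening campaign, cut at about 17% in these data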;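 further: 0% = plate median of test compound wells and 100% = 1 µM Z-Phe-Ala-diazomethylketone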
SUMO HTRF inh: inhibitors of in vitro SUMOylation cascade, primary screen, biochemical, HTRF, uHTS; SUMO-conjugating enzyme UBC9 (Homo sapiens), P63279; HTRF SUMOylation assay, SAE1/SAE2 + UBC9; inhibition, % at 35 µM; actives 0.36% (n = 290,000); AID 2006, 2009; in the data active means inhibition above about 50%, passing the limit was not always enough
Target sequence (P63279 whole entry, looked up): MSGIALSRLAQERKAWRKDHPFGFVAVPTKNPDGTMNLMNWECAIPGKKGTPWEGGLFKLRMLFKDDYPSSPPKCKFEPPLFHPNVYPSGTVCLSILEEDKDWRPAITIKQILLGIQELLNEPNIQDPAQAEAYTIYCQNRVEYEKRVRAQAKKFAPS
An asterisk follows results filed as active; i = inactive; / = not tested or not shown.

SMILES	VIM-2 inh	T cell modulator	p-CIP stab down	IMP-1 inhibitor	CTSL1 counter	SUMO HTRF inh
Cc1cccc(-n2c(-c3ccncc3)n[nH]c2=S)c1	3	235	3	0	0	21
COc1cccc(C2c3c(oc4ccc(F)cc4c3=O)C(=O)N2CCN2CCOCC2)c1OC (stereo not given)	8.1*	929	-4	0	0	8
COc1ccc(-c2cc(C3CC3)nc(N)c2C#N)cc1	8.8*	245	1	-1	4	17
COC(=O)CSc1nnc2cc(C)c3ccccc3n12	10*	541	-9	2	-2	-7
O=C(Nc1nnc(-c2ccccc2)o1)c1nc2ccccc2s1	/	275	5	/	7	74*
COc1ccc(CN2CCNC(=O)C2CC(=O)NCCc2nc(C)c(C)s2)cc1C (stereo not given)	-5	285	3	3	-1	-7
CC(OC(=O)/C=C/c1ccccc1Cl)C(=O)NC1CCCCC1C (stereo not given)	/	569	/	/	-8	/
O=C/C(=C\Nc1ccc(C(=O)N2CCOCC2)cc1)c1nc2ccccc2o1	-3	201	-5	-4	5	6
COc1ccc(-c2ccc(CCC(=O)O)n2CC(C)C)cc1	2	151	-12	7.1*	4	5
Cc1ccc(S(=O)(=O)N2CCC(NC(=O)c3cccnc3)CC2)cc1Cl	1	197	4	-4	-2	-13
O=C(O)c1ccccc1NS(=O)(=O)c1cccc(C(F)(F)F)c1	1	512	-9	-4	2	15
CC1CCc2c(sc(NC(=O)Cn3nc(C(F)(F)F)c4c3CCCCC4)c2C#N)C1 (stereo not given)	-2	0.0*	1	-2	0	-21
O=C(CSc1ccccc1F)NNC(=O)c1cncc(Br)c1	/	429	/	/	/	/
CCCCCCC(=O)NN1CCN(C)CC1	-4	305	6	8.0*	4	-1
COC(=O)C1=CO[C@@H](O[C@@H]2O[C@H](CO)[C@@H](O)[C@H](O)[C@H]2O)C2C(CO)=CCC12 (stereo not given in full)	/	357	/	/	/	/
Cc1cc(Oc2ccccc2)nc(SCC(=O)Nc2ccc(Cl)cc2Cl)n1	-5	324	-6	46*	0	-25
O=S(=O)([O-])C(c1ccccc1)[n+]1ccccc1 (stereo not given)	/	230	/	/	-3	/
CC(OC(=O)c1ccc(=O)n(Cc2ccccc2)n1)C(=O)Nc1cccc(Cl)c1 (stereo not given)	/	664	/	/	17*	/
COc1ccc(OC)c(/C=C2\SC(=S)N(C(C(=O)O)c3ccccc3)C2=O)c1 (stereo not given)	4	310	-10	4.8*	5	29
Cc1ccc(N2CN=C3SCC(=O)N3C2)cc1C	-2	441	3	-1	-4	-9
Cc1ccccc1NS(=O)(=O)c1ccc2[nH]cc(C(=O)N(C)Cc3ccco3)c(=O)c2c1	1	98	-17	4.5*	0	4
O=C(CSc1ncn[nH]1)Nc1nc(-c2ccccc2)cs1	-2	170	-4	-2	4	-12
Cc1ccc2c(c1)c1c3n2CCN(C(=O)CN2CCN(C)CC2)C3CCC1 (stereo not given)	3	195	-1	-1	-3	26
Nn1c(-c2ccco2)n[nH]c1=S	0	198	0	-5	5	-21
O=C(Cc1cccc2ccccc12)NN1C(=O)CSC1=S	-3	385	-3	0	9	6
SMILES	VIM-2 inh	T cell modulator	p-CIP stab down	IMP-1 inhibitor	CTSL1 counter	SUMO HTRF inh
Cc1ccc(S(=O)(=O)N2CCCN(C(=O)CNC(=O)c3cccc(C)c3)CC2)cc1	/	736	/	/	/	/
CC(C)Cn1c(N)c(C(=O)COC(=O)c2cnc(Cl)c(Cl)c2)c(=O)n(C)c1=O	-3	441	-27	-3	2	-20
O=C(CSc1cc(Cl)ccc1Cl)NCC(=O)Nc1ccc(F)c(F)c1F	-4	105	8	-1	18*	-7
CCN1CCN(C(=O)c2cc3c(-c4ccc(Cl)cc4)nn(C)c3s2)CC1	11*	474	-8	0	12	21
COc1ccccc1CN1CCNC(=O)C1CC(=O)N(C)Cc1ccon1 (stereo not given)	-4	305	1	-3	-3	4
CC(Oc1ccc(Cl)cc1Cl)C(=O)NCCN1CCOCC1 (stereo not given)	-4	509	12	0	0	18
Nc1nonc1-n1nnc(C(=O)N/N=C/c2ccc(OCc3ccccc3)cc2)c1CN1CCCCC1	-1	48	-9	-1	0	0
CCN(CC)CCNC(=O)c1ccc(NC(C)=O)cc1	0	383	-20	-2	-6	12
CCn1nccc1C(=O)Nc1cccc(C)c1C	-1	223	1	17*	1	5
COC(=O)c1c(C)oc2c1cc(NS(=O)(=O)c1ccc(C(=O)O)cc1)c1ccccc12	0	412	1	7.3*	-1	19
CC(=O)Oc1ccc2cc(-c3nc4ccccc4n3C)c(=O)oc2c1	2	844	-11	0	-7	56*
O=C(O)CCN1C(=O)/C(=C2\C(=O)N(Cc3ccc(F)cc3)c3ccccc32)SC1=S	-1	231	0	51*	-2	-74
COc1ccc2c(c1)C(c1ccc([N+](=O)[O-])cc1)=NNC(c1ccco1)=N2	-2	0.0*	-1	-2	-3	-11
Oc1sc(C=Nc2ccc(F)cc2)c2ccccc12	6	747	-204	13*	0	-14
O=C1CN(Cc2cc(=O)oc3cc4c(cc23)CCC4)CCN1	1	656	2	-1	3	-11
O=C1OC(c2ccccc2)=NC12CC2c1ccc(Cl)cc1 (stereo not given)	-3	227	2	-4	21*	-11
COc1ccc(C2CC(c3cccs3)=NN2C(=O)c2ccccc2)cc1OC (stereo not given)	-2	176	3	-1	-1	-2
Cc1ccccc1N=Nc1ccc(O)c2ncccc12	-4	155	2	-2	10	-26
NC(=S)Nc1ccc(S(=O)(=O)c2ccc(NC(N)=S)cc2)cc1	-5	189	-6	11*	-1	19
CCc1cccc(CC)c1NC(=O)CSc1nc2ccc(N3C(=O)C4C(C3=O)[C@H]3C=C[C@@H]4C3)cc2s1 (stereo not given in full)	0	213	-3	3	-1	15
CC1C=CC(C)C(C(=O)O)C1C(=O)O (stereo not given)	-2	593	-7	23*	-4	14
C=CCNC(=O)NC(=O)COC(=O)c1nc2nccc(C)n2n1	-1	179	-3	0	-3	6
